Bioassay records deposited in PubChem BioAssay by several laboratories.
MT stabilizer: microtubule stabilization, imaging screen | % tubulin-high responders, % at 10 µM | HeLa tubulin immunostaining HCS, 24 h; share of cells brighter than vehicle mean+2SD | 200,000 tested, 0.83% active | AID 2205;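 active means plate Z-score above 3 for both tubulin-high and condensed-nucleus cell shares, with cell loss under 80%, at 10 µM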;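 further: anti alpha tubulin signal scored within the nucleus-defined area of each cell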
ROMK primary: modulates human ROMK potassium channel activity | P48048 | Tet-inducible ROMK, thallium flux fluorescence; actives lie on both sides | B-score at 10 µM | 130,000 tested, 2% active | AID 1918;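 active means signal ratio slope over the read window, or its plate-corrected B-score, at least 3 SD from the plate mean, either direction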;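 further: B-score of the F/F0 ratio slope over 7 to 12 s after thallium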
Target sequence (P48048 whole entry, looked up): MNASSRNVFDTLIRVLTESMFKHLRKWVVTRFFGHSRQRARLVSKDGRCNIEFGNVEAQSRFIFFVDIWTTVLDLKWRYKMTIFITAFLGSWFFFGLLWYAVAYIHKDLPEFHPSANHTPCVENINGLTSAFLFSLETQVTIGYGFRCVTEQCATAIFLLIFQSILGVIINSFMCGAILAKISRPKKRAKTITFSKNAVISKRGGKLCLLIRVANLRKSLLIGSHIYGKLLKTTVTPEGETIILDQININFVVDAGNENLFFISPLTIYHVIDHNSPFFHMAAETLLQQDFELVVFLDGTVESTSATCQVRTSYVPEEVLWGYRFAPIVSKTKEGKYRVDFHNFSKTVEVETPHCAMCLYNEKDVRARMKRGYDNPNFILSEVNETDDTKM
bCat nuc transl: alters nuclear translocation of beta-catenin in HeLa cells. 190,000 tested, 0.3% active. immunofluorescence imaging. nuclear translocation activity, % at 5 µM. AID 1665;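 active means nuclear translocation activity above 50% at 5 µM, with a well cell count of 50 or more; inconclusive means wells under 50 cells across six images, flagged as toxic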;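 further: per-cell ratio of nuclear to cytoplasmic median beta-catenin stain intensity; plate controls were DMSO negative control for no effect and GSK-3 inhibitor IX positive control for full effect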
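Technique: fluorescence imaging of beta-catenin antibody stain plus DAPI / Material: human HeLa cell line / Incubation: compound treatment 24 h, 37°C, 5% CO2 / Read-out basis: % activation of per-cell nuclear versus cytoplasmic median beta-catenin signal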
ROMK retest: confirmation of human ROMK potassium channel modulators | shares compounds with ROMK primary | ROMK thallium flux, fluorescence ratio; hits give low values | normalized thallium flux (F/F0 slope) at 10 µM | 3,000 tested, 54% active | AID 1917;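 active means Flux at 10 µM at least 3 SD below or above vehicle control mean in one or both replicates; inconclusive means no clear call, values can overlap the other calls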
The depositor's hits bear a star; ? = inconclusive; . = no result shown. Most compounds without a hit are left out; they make up all but 1.9% or so of the library.

SMILES	MT stabilizer	ROMK primary	bCat nuc transl	ROMK retest
CCOC(=O)COc1cccc2c(=O)n(CC(=O)NCCc3ccc(OC)c(OC)c3)ccc12	4	0.69	-2	.
Cc1cccc(-c2nc(CN3CCCC(C(=O)NC4CCCCC4)C3)c(C)o2)c1 (configuration not stated)	5	-2.5*	.	0.066*
COC(=O)/C=C1\SC(=NC(=O)c2ccc(C)cc2)NC1=O	2	-4.1*	2	0.045*
CCOc1ccccc1N1CCN(S(=O)(=O)c2cccc3nsnc23)CC1	5	-1.5	0	.
OCCC1CN(Cc2nc(-c3ccccc3)cs2)CCN1CCc1ccccc1 (configuration not stated)	4	-3.2	0	.
Cc1cccc(NC(=O)c2ccc(CN3CCN(Cc4ccccc4)CC3)cc2)c1	3	-2.1*	1	?
COC(=O)C1=C(C)NC(C)=C(C(=O)OC)C1c1cc2cc(C)ccc2[nH]c1=O	4	.	-1	.
O=C(NNC(=O)C(O)(c1ccccc1)c1ccccc1)C1CC1	1	-0.0034	-1	.
N#C/C(=C\c1ccncc1)c1nc2c(s1)CCCC2	2	-2*	-4	0.063*
CCOC(=O)Cn1cc(C=O)c2ccccc21	2	-0.16	2	.
CCn1cc(C(=O)O)c(=O)c2cnc(N3CCN(C(=S)Nc4ccccc4Cl)CC3)nc21	.	.	-1	.
COc1cc(/C=C(\C#N)c2nc3ccccc3[nH]2)cc(OC)c1O	2	.	1	0.038*
COc1nc(N=C(N)N)nc2ccc(C)cc12	2	.	4	.
Cc1snc(S(=O)(=O)/C(C#N)=N\Nc2ccccc2)c1C#N	1	1.7	-1	.
CCSc1nnc(NC(=O)COc2ccc3ccccc3c2)s1	2	.	-3	.
O=C1CC(=O)C(n2cncn2)C(c2ccc(Cl)cc2)C1 (configuration not stated)	2	.	-3	0.081
CC(c1ccco1)N(C(=O)CSc1ccc(Br)cc1)c1ccccn1 (configuration not stated)	5	-4.1*	-10	0.058*
CCN(CC)CC(=O)Nc1ccc2c(c1)N(C(=O)CN(CC)CC)c1ccccc1CC2	2	-0.15	-4	.
Cc1c2ccccc2nc2c(F)c(NCCO)c(F)c(F)c12	9	.	3	.
Cc1cc2c(ncn2Cc2ccccc2)c([N+](=O)[O-])c1C	1	.	.	.
O=C(/C=C/c1ccc([N+](=O)[O-])cc1)Nc1ncc([N+](=O)[O-])s1	5	0.88	1	.
COc1ccc2oc(=O)c(-c3ccccc3C(=O)N3CCOCC3)cc2c1	2	0.086	-3	.
O=C(COc1ccccc1)NCc1ccccc1	2	0.28	.	.
COc1ccc(C(=O)/C(C#N)=N/Nc2ccccc2[N+](=O)[O-])cc1	11	3.8*	59*	0.074
Cn1cccc1/C=C1\CC(C(C)(C)C)C/C(=C\c2cccn2C)C1=O (configuration not stated)	1	-3.6*	-7	0.04*
SMILES	MT stabilizer	ROMK primary	bCat nuc transl	ROMK retest
Cc1ccc(S(=O)(=O)N2CCCC(C(=O)NCCC(C)C)C2)cc1 (configuration not stated)	4	0.079	1	.
O=S(=O)(Cc1ccccc1)C1CCCCC1O (configuration not stated)	.	0.17	2	.
Clc1ccc(Cl)c(OCCCCNCc2ccccc2)c1	2	-3.2*	0	0.066*
CCCCOc1ccc2c(c1)/C(=C(\C(Cl)=C(Cl)Cl)[N+](=O)[O-])N2	9.9*	-5.6*	0	0.054*
COc1ccc(/C=N/N=C2\SC(CC(=O)O)C(=O)N2c2ccccc2)c(OC)c1 (configuration not stated)	3	0.72	.	.
CC(=O)c1ccc(Nc2cc(C)nc3c(C)cccc23)cc1	18*	4.2*	67*	0.087
COCCCn1c(=NC(=O)c2ccncc2)c(C#N)cc2c(=O)n3cccc(C)c3nc21	4	.	.	0.06*
CC(OC(=O)c1snc(C(=O)NC2CCCCC2)c1N)C(=O)NC(C)(C)C (configuration not stated)	3	-2.1	-2	.
CCCCCC1CCC(c2n[nH]c(=S)n2C)CC1 (configuration not stated)	1	-0.045	-1	.
CCOc1cc(/C=C/c2nc3cc(C)c(C)cc3s2)ccc1OCC(=O)N1CCOCC1	2	.	-1	.
COCCNc1nnnc2c1sc1nc(N3CCOCC3)c3c(c12)CCCC3	3	0.69	0	.
CC(=O)Nc1ccc(C(=O)N/N=C/c2cc(Br)cc(Br)c2O)cc1	4	1.3	8	.
O=C(COc1ccc(F)cc1)Nc1ccc(-n2cnnn2)cc1	2	.	-4	.
Cc1cc(NC(=O)CCCSc2nc(-c3ccco3)cc(C(F)(F)F)n2)n(-c2ccccc2)n1	2	.	-1	.
O=C(O)c1ccccc1-c1nc2cc(Cl)ccc2c(=O)n1O	2	-3.2*	-3	0.068*
COc1cccc(/C=N/n2c(SC)nnc2-c2ccccc2)c1OC	6	.	-4	.
COc1cc2c(cc1OC)CN(CC(=O)NC(=O)NC1CCCCC1)CC2	4	1.6	0	.
Cc1cccn2c(=O)c3cc(C#N)c(=NC(=O)c4ccncc4)n(CCCOC(C)C)c3nc12	2	-4.3*	-4	0.049*
CCCCCCCCCCCC(=O)NC(Cc1ccc(OC)c([N+](=O)[O-])c1)C(=O)O (configuration not stated)	.	4.5*	0	?
Cc1ccc(-c2csc(NC(=O)Cc3ccc(F)cc3)n2)o1	3	4.9*	2	0.073
Cc1ccc(/C=C(\NC(=O)c2ccccc2)C(=O)N2CCCC2C(=O)O)cc1 (configuration not stated)	3	-0.44	-4	.
O=C(c1ccco1)c1nnn(Cc2ccccc2)c1-c1ccccc1	2	.	-3	.
Cc1ccc2cc(COC(=O)c3ccncc3)c(=O)[nH]c2c1	3	-0.33	-2	.
N#C/C(=C/c1ccccc1[N+](=O)[O-])C(=O)NCc1ccco1	4	-2.4*	1	0.045*
COC(=O)c1cc2c(C)c(C)c3ccccn3c-2c1C(=O)OC	2	-0.39	22	.
SMILES	MT stabilizer	ROMK primary	bCat nuc transl	ROMK retest
COc1cc(/C=C(\C#N)C(=O)c2c[nH]c3ccccc23)cc(OC)c1O	2	-5.6*	6	0.041*
CCCCCCCn1c(=N)n(CC(O)c2ccco2)c2ccccc21 (configuration not stated)	1	-4.3*	0	0.061*
COc1cc(C(=O)Nc2ccc3c(c2)C(=O)c2ccccc2C3=O)cc(OC)c1OC	5	.	-3	.
CN(C)c1ccc(/C=N/NC(=O)c2ccc(Cl)cc2)cc1	1	.	.	.
C[C@H](NC(=O)OCc1ccccc1)C(=O)NNC(=O)[C@H](C)NC(=O)OCc1ccccc1	.	.	0	.
Cc1ccc(-c2cc(Cc3ccccn3)c(=O)[nH]n2)cc1	.	0.0033	-1	.
Cc1cc(NC(=O)CSc2nnc(COc3ccccc3)n2Cc2ccco2)no1	5	-0.15	-10	.
COc1ccccc1N1CCN(C(=O)CSc2nnc3c4ccccc4nc(Cc4ccccc4)n23)CC1	2	.	0	0.082
O=C(CN1C(=O)NC2(CCCCCCC2)C1=O)NC1CCCc2ccccc21 (configuration not stated)	3	.	-2	.
C=CCNCCOCCOc1ccccc1-c1ccccc1	2	-1.8	-3	.
O=C(Cc1ccccc1)NCc1cccnc1	3	0.37	-1	.
